# Measurements from ChEMBL document CHEMBL4138089, “Novel Imidazo[4,5-c][1,2,6]thiadiazine 2,2-dioxides as antiproliferative trypanosoma cruzi drugs: Computational screening from neural network, synthesis and in vivo biological properties” (Eur J Med Chem, 2017).
# Active and inactive are the calls of the source. The calls are words filed in the database; no cut-off is given here.
# How the values were obtained:
# Trypanosoma cruzi [1] = experiment: Growth inhibition of Trypanosoma cruzi Tulahuen 2 epimastigotes at 25 uM after 5 days relative to control; format: functional; conditions: Tulahuen 2, 120 h, read-out: GI
# Trypanosoma cruzi [2] = experiment: Antitrypanosomal activity against Trypanosoma cruzi Tulahuen 2 epimastigotes after 5 days; format: functional, organism-based; conditions: Tulahuen 2, 120 h
# J774 = experiment: Cytotoxicity against mouse J774 cells assessed as reduction in cell viability after 48 hrs by MTT assay; format: cell-based; conditions: J774, 48 h
# Method in brief: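 J774 macrophages, 37°C, 5% CO2, 48 h with compounds in DMSO at 100, 200 and 400 μM. Viability from mitochondrial activity by MTT/formazan.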
# [3] = Selectivity index, ratio of IC50 for mouse J774 cells to IC50 for Trypanosoma cruzi Tulahuen 2 epimastigotes; format: toxicity; conditions: J774 cells versus Trypanosoma cruzi Tulahuen 2 epimastigotes, read-out: Ratio IC50
# Trypanosoma cruzi [4] = experiment: Growth inhibition of Trypanosoma cruzi clone CL B5 epimastigotes at 25 uM after 72 hrs by beta-galactosidase reporter gene assay relative to control; format: functional; conditions: clone CL B5, 72 h, read-out: GI
# Trypanosoma cruzi [5] = experiment: Antitrypanosomal activity against Trypanosoma cruzi clone CL B5 epimastigotes at 25 uM after 72 hrs by beta-galactosidase reporter gene assay; format: functional, organism-based; conditions: clone CL B5, 72 h
# L929 = experiment: Cytotoxicity against mouse NCTC-929 cells assessed as reduction in cell viability after 48 hrs by resazurin dye-based assay; conditions: L929, 48 h
# Method in brief: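 NCTC-929 fibroblasts, 15,000 cells/well in MEM, attached 3 h at 37°C/5% CO2, then compounds in fresh medium 48 h. Resazurin (2 mM stock in PBS, pH 7.0) added for 3 h more; fluorescence ex 535/em 590 nm. Growth and medium controls on each plate.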
# [6] = Selectivity index, ratio of IC50 for mouse NCTC-929 cells to IC50 for Trypanosoma cruzi clone CL B5 epimastigotes; format: toxicity; conditions: read-out: Ratio IC50
# [7] = target: Cruzipain (Trypanosoma cruzi) (UniProt P25779); experiment: Inhibition of Trypanosoma cruzi cruzipain at 100 uM using Bz-Pro-Phe-Arg-p-NA as a chromogenic substrate preincubated for 10 mins followed by substrate addition measured for 5 mins by spectrophotometer relative to control
# Method in brief: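 Cruzipain preincubated 10 min at ambient temperature in 50 mM Tris-HCl pH 7.6 with 10 mM mercaptoethanol and 25, 50 or 100 μM inhibitor (DMSO). Bz-Pro-Phe-Arg-p-NA then added at 150 μM final, A410 followed for 5 min. Controls carry the same DMSO level and define 100% activity.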
# Trypanosoma cruzi [8] = experiment: Growth inhibition of Trypanosoma cruzi clone CL B5 amastigotes harboring lacZ derived from infected mouse NCTC-929 cells at 25 uM after 7 days by beta-galactosidase reporter gene assay relative to control; format: functional; conditions: clone CL B5, NCTC-929, 168 h, read-out: GI
# Method in brief: (§1)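 NCTC-929 fibroblasts seeded 10,000 cells/well in MEM, attached 2-3 h at 37°C, 5% CO2, then infected with NCTC-929-derived CL-B5 lacZ trypomastigotes (1:6 cells:parasites) for 24 h at 33°C. Washed in PBS, drug in DMSO added in fresh medium, 7 days at 33°C. CPRG (400 µM, pH 7.4, 3% Triton X-100) added, 3 h at 37°C, A595. PGIa computed against infected untreated wells after subtracting uninfected-cell background. IC50a derived from PGIa.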
# Trypanosoma cruzi [9] = experiment: Antitrypanosomal activity against Trypanosoma cruzi clone CL B5 amastigotes harboring lacZ infected in mouse NCTC-929 cells after 7 days by beta-galactosidase reporter gene assay; format: functional, organism-based; conditions: clone CL B5, NCTC-929, 168 h; method in brief: as §1
# Cruzipain = Cruzipain (Trypanosoma cruzi, UniProt P25779); experiment: Inhibition of Trypanosoma cruzi cruzipain using Bz-Pro-Phe-Arg-p-NA as a chromogenic substrate preincubated for 10 mins followed by substrate addition measured for 5 mins by spectrophotometry
# Method in brief: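 Cruzipain preincubated 10 min at ambient temperature in 50 mM Tris-HCl pH 7.6 with 10 mM mercaptoethanol and 25, 50 or 100 μM inhibitor (DMSO). Controls carry the same DMSO level and define 100% activity.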
# Salmonella typhimurium [10] = experiment: Genotoxicity in Salmonella typhimurium TA98 up to 500 ug/plate in absence of mouse liver S9 fraction by Ames test; format: toxicity, organism-based; conditions: salmonella enterica subsp. enterica serovar typhimurium
# Method in brief: (§2)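 TA98 by direct plate incorporation on minimal glucose agar with Vogel-Bonner E; toxicity to the strain checked first. Compounds in DMSO, in triplicate, top dose 500 µg/plate; ± Aroclor-induced mouse liver S9 (500 µL). Positive controls 4-nitro-o-phenylenediamine 20.0 µg/plate (no S9), 2-aminofluorene 10.0 µg/plate (S9); DMSO negative. Manual revertant counts, mean of two experiments ±SD; mutagenic if ≥2× negative control at two consecutive doses.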
# Salmonella typhimurium [11] = experiment: Genotoxicity in Salmonella typhimurium TA98 up to 500 ug/plate in presence of mouse liver S9 fraction by Ames test; format: toxicity, organism-based; conditions: salmonella enterica subsp. enterica serovar typhimurium; method in brief: as §2
# Mus musculus = experiment: Antitrypanosomal activity against bloodstream forms of Trypanosoma cruzi Y infected in NMRI mouse assessed as decrease in number of blood trypomastigotes at 100 mg/kg, po administerd for 5 consecutive days starting from day 5 post infection measured from 4th day of treatment; format: functional, organism-based
# Trypanosoma cruzi [12] = experiment: Antitrypanosomal activity against bloodstream forms of Trypanosoma cruzi Y infected in NMRI mouse assessed as mouse survival at 100 mg/kg, po administerd for 5 consecutive days starting from day 5 post infection; conditions: 720 h
# Sequence of Cruzipain (P25779 whole entry): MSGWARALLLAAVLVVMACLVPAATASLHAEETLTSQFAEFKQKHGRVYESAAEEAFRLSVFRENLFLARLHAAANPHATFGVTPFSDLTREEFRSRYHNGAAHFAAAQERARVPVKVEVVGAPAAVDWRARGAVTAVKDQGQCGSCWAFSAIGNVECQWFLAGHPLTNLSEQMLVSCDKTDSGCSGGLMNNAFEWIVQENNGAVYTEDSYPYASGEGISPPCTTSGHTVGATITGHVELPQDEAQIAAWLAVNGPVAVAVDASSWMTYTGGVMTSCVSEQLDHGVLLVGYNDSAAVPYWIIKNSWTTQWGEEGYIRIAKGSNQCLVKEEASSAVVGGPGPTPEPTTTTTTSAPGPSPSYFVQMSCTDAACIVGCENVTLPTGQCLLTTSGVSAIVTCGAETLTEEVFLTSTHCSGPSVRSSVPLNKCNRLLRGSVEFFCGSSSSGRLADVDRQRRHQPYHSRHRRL
# Sequence of Cruzipain (Trypanosoma cruzi) (P25779 123-467 limits assumed): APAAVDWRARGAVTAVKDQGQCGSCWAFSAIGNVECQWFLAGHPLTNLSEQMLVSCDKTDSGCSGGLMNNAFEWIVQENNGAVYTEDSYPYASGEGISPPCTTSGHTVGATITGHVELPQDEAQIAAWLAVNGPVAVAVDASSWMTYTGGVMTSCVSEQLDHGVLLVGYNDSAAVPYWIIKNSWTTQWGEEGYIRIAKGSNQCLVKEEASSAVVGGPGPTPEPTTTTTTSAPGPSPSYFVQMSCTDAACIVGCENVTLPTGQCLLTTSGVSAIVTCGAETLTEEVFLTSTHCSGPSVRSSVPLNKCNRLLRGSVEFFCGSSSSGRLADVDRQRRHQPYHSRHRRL
Structure (SMILES),IC50 (Trypanosoma cruzi [2]) [µM],inhibition of growth at 25 µM (Trypanosoma cruzi [1]) [%],selectivity ratio [3],inhibition of growth at 25 µM (Trypanosoma cruzi [4]) [%],further results
O=C(Cn1ccnc1[N+](=O)[O-])NCc1ccccc1 [BENZNIDAZOLE],–,–,–,49,inhibition of growth at 25 µM (Trypanosoma cruzi [8]): 100%; IC50 (L929): > 256 µM; selectivity ratio [6]: > 9.4; IC50 (Trypanosoma cruzi [9]): 0.8 µM
NC1=NS(=O)(=O)Nc2nc(C3CCCC3)[nH]c21,28.9,42.2,–,–,–
CN1c2nc(-c3ccsc3)[nH]c2C(N)=NS1(=O)=O,26.2,46.3,–,–,–
NC1=NS(=O)(=O)Nc2nc(-c3cccnc3)[nH]c21,> 25,37.5,–,–,–
NC1=NS(=O)(=O)Nc2nc(-c3ccccc3F)[nH]c21,20.2,57.8,–,–,–
NC1=NS(=O)(=O)N(Cc2ccccc2)c2nc(-c3ccccc3)n(Cc3ccccc3)c21,4.5,100,22,60.8,inhibition of growth at 25 µM (Trypanosoma cruzi [8]): 90.2%; IC50 (J774): 100 µM; IC50 (Trypanosoma cruzi [5]): 3.6 µM; IC50 (L929): < 64 µM; selectivity ratio [6]: < 17.8; IC50 (Cruzipain): 81 µM; Activity (Mus musculus): Active; Activity (Salmonella typhimurium [10]): Non-Toxic; Activity (Salmonella typhimurium [11]): Non-Toxic; survival at 100 mg/kg (Trypanosoma cruzi [12]): 87.5%
NC1=NS(=O)(=O)Nc2nc(-c3ccc([N+](=O)[O-])o3)[nH]c21,> 25,31.3,–,–,–
CC1CS(=O)(=O)CCN1/N=C/c1ccc([N+](=O)[O-])o1 (stereo unspecified) [NIFURTIMOX],–,–,41,82.2,inhibition of growth at 25 µM (Trypanosoma cruzi [8]): 100%; IC50 (L929): > 256 µM; selectivity ratio [6]: > 71.1; IC50 (Trypanosoma cruzi [9]): < 0.5 µM
CCc1nc2c([nH]1)C(N)=NS(=O)(=O)N2,28.5,43,–,–,–
NC1=NS(=O)(=O)Nc2nc(C3CCCCC3)[nH]c21,12.7 to 16.2,72.3,> 25,54.8,inhibition of growth at 25 µM (Trypanosoma cruzi [8]): 0%; IC50 (Trypanosoma cruzi [5]): 2.5 µM; IC50 (L929): > 256 µM; selectivity ratio [6]: > 102; IC50 (Cruzipain): 12 µM; Activity (Mus musculus): inactive

# Second part, led by results:
IC50 (Trypanosoma cruzi [2]) [µM],Structure (SMILES),inhibition of growth at 25 µM (Trypanosoma cruzi [1]) [%],selectivity ratio [3],inhibition of growth at 25 µM (Trypanosoma cruzi [4]) [%],further results
11.5,NC1=NS(=O)(=O)Nc2nc(CCc3ccccc3)[nH]c21,73.6,> 34.8,51.1,IC50 (J774): > 400 µM; IC50 (Trypanosoma cruzi [5]): 17.5 µM; IC50 (L929): > 256 µM; selectivity ratio [6]: > 14.6; inhibition [7]: 39%
> 25,NC1=NS(=O)(=O)Nc2[nH]c(-c3ccccc3)nc21,39.6,–,–,–
> 25,Cc1nc2c([nH]1)C(N)=NS(=O)(=O)N2,38.7,–,–,–
7,NC1=NS(=O)(=O)N(Cc2ccc(Cl)cc2)c2nc(-c3ccccc3F)[nH]c21,86.3,< 14.2,42.1,IC50 (J774): < 100 µM; IC50 (Trypanosoma cruzi [5]): > 25 µM; IC50 (Cruzipain): 86 µM
> 25,NC1=NS(=O)(=O)N(Cc2ccc(Cl)cc2)c2nc(C3CCCCC3)[nH]c21,0,–,–,–
28.7,NC1=NS(=O)(=O)N(Cc2ccccc2)c2nc(C3CCCCC3)n(Cc3ccccc3)c21,45.7,–,–,–
12.7 to 16.2,NC1=NS(=O)(=O)Nc2nc(Cc3ccccc3)[nH]c21,59.7,> 31,17.7,IC50 (Trypanosoma cruzi [5]): > 25 µM; IC50 (Cruzipain): 23 µM; Activity (Salmonella typhimurium [10]): Non-Toxic; Activity (Salmonella typhimurium [11]): Non-Toxic
29.5,NC1=NS(=O)(=O)N(Cc2ccccc2)c2nc(-c3ccccc3)[nH]c21,41.6,–,–,–
20.3,NC1=NS(=O)(=O)Nc2nc(C3CCOC3)[nH]c21 (stereo unspecified),56.4,–,–,–
16.7,CN1c2nc(-c3ccccc3)[nH]c2C(N)=NS1(=O)=O,58,7.7,11.3,IC50 (J774): 128 µM; IC50 (Trypanosoma cruzi [5]): > 25 µM; inhibition [7]: 27.4%; Activity (Salmonella typhimurium [10]): Non-Toxic; Activity (Salmonella typhimurium [11]): Non-Toxic
22.2,NC1=NS(=O)(=O)Nc2nc(-c3ccsc3)[nH]c21,51.3,–,–,–
28.5,CN(C)c1ccc(-c2nc3c([nH]2)C(N)=NS(=O)(=O)N3)cc1,42.8,–,–,–
